Reference: ChEMBL document CHEMBL1138250, “Spiro- and dispiro-1,2-dioxolanes: contribution of iron(II)-mediated one-electron vs two-electron reduction to the activity of antimalarial peroxides” (J Med Chem, 2007)
≈ marks a conversion by molar mass, not a printed value.

Columns and labels:
Plasmodium berghei = assay: Antimalarial activity as reduced parasitaemia against Plasmodium berghei infected NMRI mice (Mus musculus) at 100 mg/kg peroral dose 3 days post-infection; type: functional; design: scale not given: the % may be the effect or the level left; settings: route oral
Method in brief: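 Groups of three NMRI mice infected with P. berghei were dosed orally 1 day after infection with 100 mg/kg, dissolved or suspended in 3% ethanol/7% Tween-80 vehicle. Percent reduction in parasitemia was read on day 3 post-infection against an untreated control group; individual measurements generally within 10%.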

Plasmodium falciparum [1] = assay: Antimalarial activity against chloroquine-sensitive Plasmodium falciparum NF54; type: functional, organism-based
Method in brief: (§1)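 IC50 (ng/mL) against P. falciparum blood stages, K1 (chloroquine-resistant) and NF54 (chloroquine-sensitive), reported as the mean of n = 2-3 determinations; individual measurements generally within 50% of each other.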

Plasmodium falciparum [2] = assay: Antimalarial activity against chloroquine-resistant Plasmodium falciparum K1; type: functional, organism-based; method in brief: as §1
Plasmodium falciparum [3] = assay: Antimalarial activity against Plasmodium falciparum; type: functional, organism-based
Method in brief: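 In vitro assay against chloroquine-resistant K1 and chloroquine-sensitive NF54 strains of P. falciparum. IC50 is reported in ng/mL as the mean of 2-3 determinations per strain, and individual measurements generally differed by less than 50%.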

C1CCC2(CC1)CC1(CCCC1)OO2
Activity (Plasmodium berghei): 0%
IC50 (Plasmodium falciparum [1]): 0.062 µg/mL (≈ 0.316 µM)
IC50 (Plasmodium falciparum [2]): 0.041 µg/mL (≈ 0.209 µM)

CCCC1(CCC)CC2(OO1)C1CC3CC(C1)CC2C3 (stereo not drawn)
Activity (Plasmodium berghei): 6%
IC50 (Plasmodium falciparum [1]): 0.12 µg/mL (≈ 0.431 µM)
IC50 (Plasmodium falciparum [2]): 0.12 µg/mL (≈ 0.431 µM)

OC1(CC2(O)C3CC4CC(C3)CC2C4)CCCCC1 (stereo not drawn)
IC50 (Plasmodium falciparum [3]): > 1 µg/mL

c1ccc(C2CCC3(CC2)CC2(CCCCC2)OO3)cc1 (stereo not drawn)
Activity (Plasmodium berghei): 84%
IC50 (Plasmodium falciparum [1]): 0.093 µg/mL (≈ 0.325 µM)
IC50 (Plasmodium falciparum [2]): 0.041 µg/mL (≈ 0.143 µM)

CC(C)(C)C1CCC2(CC1)CC1(CCCC1)OO2 (stereo not drawn)
Activity (Plasmodium berghei): 45%
IC50 (Plasmodium falciparum [1]): 0.18 µg/mL (≈ 0.713 µM)
IC50 (Plasmodium falciparum [2]): 0.13 µg/mL (≈ 0.515 µM)

c1ccc(C2CCC3(CC2)CC2(CCCC2)OO3)cc1 (stereo not drawn)
Activity (Plasmodium berghei): 49%
IC50 (Plasmodium falciparum [1]): 0.083 µg/mL (≈ 0.305 µM)
IC50 (Plasmodium falciparum [2]): 0.038 µg/mL (≈ 0.14 µM)

CCOC(=O)CCC1(C)CC2(CCCCC2)OO1 (stereo not drawn)
Activity (Plasmodium berghei): 18%
IC50 (Plasmodium falciparum [1]): 0.081 µg/mL (≈ 0.316 µM)
IC50 (Plasmodium falciparum [2]): 0.048 µg/mL (≈ 0.187 µM)

C1CCC2(CC1)CC1(OO2)C2CC3CC(C2)CC1C3 (stereo not drawn)
Activity (Plasmodium berghei): 0%
IC50 (Plasmodium falciparum [1]): 0.66 µg/mL (≈ 2.52 µM)
IC50 (Plasmodium falciparum [2]): 0.77 µg/mL (≈ 2.93 µM)

CC1(CCC(=O)O)CC2(CCCCC2)OO1 (stereo not drawn)
Activity (Plasmodium berghei): 0%
IC50 (Plasmodium falciparum [1]): > 1 µg/mL
IC50 (Plasmodium falciparum [2]): > 1 µg/mL

CC1(CCCO)CC2(CCCCC2)OO1 (stereo not drawn)
Activity (Plasmodium berghei): 0%
IC50 (Plasmodium falciparum [1]): 0.08 µg/mL (≈ 0.373 µM)
IC50 (Plasmodium falciparum [2]): 0.05 µg/mL (≈ 0.233 µM)

CC(C)(C)C1CCC2(CC1)CC1(CCCCC1)OO2 (stereo not drawn)
Activity (Plasmodium berghei): 30%
IC50 (Plasmodium falciparum [1]): 0.12 µg/mL (≈ 0.45 µM)
IC50 (Plasmodium falciparum [2]): 0.063 µg/mL (≈ 0.236 µM)

CCCC1(CCC)CC2(CCCCC2)OO1
Activity (Plasmodium berghei): 0%
IC50 (Plasmodium falciparum [1]): 0.36 µg/mL (≈ 1.59 µM)
IC50 (Plasmodium falciparum [2]): 0.23 µg/mL (≈ 1.02 µM)

c1ccc(C2CC3(CCCCC3)OO2)cc1 (stereo not drawn)
Activity (Plasmodium berghei): 0%
IC50 (Plasmodium falciparum [1]): 0.66 µg/mL (≈ 3.02 µM)
IC50 (Plasmodium falciparum [2]): 0.44 µg/mL (≈ 2.02 µM)

c1ccc(C2CCC3(CC2)CC2(OO3)C3CC4CC(C3)CC2C4)cc1 (stereo not drawn)
Activity (Plasmodium berghei): 0%
IC50 (Plasmodium falciparum [1]): > 1 µg/mL
IC50 (Plasmodium falciparum [2]): > 1 µg/mL

C1CCC2(CC1)CC1(CCCCC1)OO2
Activity (Plasmodium berghei): 0%
IC50 (Plasmodium falciparum [1]): 0.11 µg/mL (≈ 0.523 µM)
IC50 (Plasmodium falciparum [2]): 0.041 µg/mL (≈ 0.195 µM)
